Values after ≈ are worked out from the molar mass of the structure shown. Where two headings read alike, the source gives them in different places.
Assays:
[1] = test system: PC12 cells; assay: Cellular uptake by fluorescent microscopy; format: cell-based, rat; conditions: 100 μg/mL, 24 h incubation, 37 °C
Method in brief: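 PC12 cells at 5 × 10^4 cells/well in DMEM with 10% FBS and antibiotics, kept at 37 °C in 5% CO2. Exposed to test compound at 37 °C for 24 h. Washed three times with cold PBS, then 3 min in sterile distilled water. Intrinsic compound fluorescence imaged without staining by fluorescence microscopy (bright field, DAPI, GFP channels), compared with untreated cells.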

[2] = test system: fibroblast cell line; assay: In vitro antiproliferative MTT assay, fibroblast; format: cell-based; conditions: 48 h
Method in brief: (§1)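 PC12 (rat pheochromocytoma) or fibroblast cells at 5000/well in DMEM with 10% heat-inactivated FBS, penicillin 100 U/mL and streptomycin 100 μg/mL, grown 24 h. At 80% confluence, test compound or docetaxel/cisplatin controls were added at 1–360 μg/mL for 48 h. MTT (5 mg/mL in PBS pH 7.4) added for 3–4 h; formazan dissolved in DMSO, read at 570 nm. Triplicate; IC50 calculated.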

[3] = test system: PC12 cell line; assay: In vitro antiproliferative MTT assay, PC12; format: cell-based, rat; conditions: 48 h
Method in brief: as §1

[4] = test system: formation of β-hematin; assay: In vitro β-hematin inhibition assay; format: biochemical; conditions: 200 μg/mL, 60 °C, 24 h; positive if more than 90%
Method in brief: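 Heme detoxification (ITHD) assay. Hemin chloride was dissolved in DMSO and diluted to 60 μg/mL in 1 M acetate buffer pH 4.5. Tween 20 stock was 0.012 g/L; compound was dissolved in DMSO. Hemin, sample and Tween were mixed 9:9:2 in triplicate, final 200 μg/mL. Controls: hemin-free matrix blanks, DMSO negative, chloroquine phosphate positive. Incubated 60 °C, 24 h; mixed and absorbance read at 405 nm.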

[5] = test system: P. falciparum; conditions: cited from earlier work

## Cc1c(OCc2ccccc2)c(=O)ccn1CCCOC(=O)c1ccc(Cl)cc1Cl [7a, 3-(3-(benzyloxy)-2-methyl-4-oxopyridin-1(4H)-yl) propyl 2,4-dichlorobenzoate]
[1]
  cellular uptake (fluorescent emission): cellular uptake potential
[2]
  IC50 on fibroblast cell line: 44 µg/mL (≈ 98.6 µM)
[3]
  IC50 against PC12: 37 µg/mL (≈ 82.9 µM)
[4]
  Heme inhibition (%): 39%

## Cc1occc(=O)c1O [Maltol]
[5]; 0.01 mM
  inhibition of growth of P. falciparum compared to control: about 15%
[5]; 0.10 mM
  inhibition of growth of P. falciparum compared to control: ~50%

## Cc1c(OCc2ccccc2)c(=O)ccn1CCCO [alcoholic precursor, 3-(benzyloxy) -1-(3-hydroxypropyl) -2-methylpyridin-4(1H)-one]
[3]; 1-360 μg/mL
  toxicity against PC12 in words: didn’t display remarkable toxicity in defined concentrations

## N.N.[Cl][Pt][Cl] [cisplatin, reference compound]
[3]
  IC50 against PC12: 8 µg/mL

From publication PMC9075022 (Research in Pharmaceutical Sciences, 2022)
